ChEMBL document CHEMBL3272237, “Gliotoxin analogues as inhibitors of reverse transcriptase. 1. Effect of lipophilicity” (J Med Chem, 1978)

Legend:
[1] = tested on: Moloney murine leukemia virus; experiment: Inhibition of Moloney murine leukemia virus reverse transcriptase using [3H-methyl]-dTTP as substrate after 120 mins; parameters: unit not given here
Procedure, shortened: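 Enzyme source was Moloney MLV from infected NIH-3T3 cells, gradient-purified, used as whole virus. Mix: 40 mM Tris-HCl pH 7.8, 50 mM NaCl, 2 mM MnCl2, 1.6 mM DTT, 0.0125% Triton X-100, 0.64 mM each dATP/dCTP/dGTP, [methyl-3H]dTTP. Compounds were tested at 4–400 μg/mL (Me2SO up to 4%). Incubation was 37 °C, sampled at 120 min for acid-precipitable counts, mean of three runs. I50 read from %-of-Me2SO-control plot.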

[2] = Lipophilicity of the compound by reversed-phase TLC analysis; type: physicochemical; conditions: RP-TLC on silylated silica plates impregnated with Dow-Corning 704 fluid
Procedure, shortened: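 Silica gel F-254 plates were silanized with 5% (CH3)2SiCl2 in toluene, then impregnated with 5% Dow-Corning 704 fluid in ether. Spots were 1 μL of 3 mg/mL CH2Cl2 solution. Plates were developed in acetone–water 3:1 saturated with the fluid and visualized with 2% aqueous AgNO3. Rm = log(1/Rf − 1), averaged over five determinations.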

[3] = Lipophilicity of the compound by reversed-phase HPLC analysis; conditions: ODS stationary phase, MeOH-H2O (2:1) mobile phase

log(I50×10^5) [1]	Rm [2]	log k' [3]	SMILES
1.93	0.2769	-0.1291	CC(C)N1C(=O)C23SSC1(C)C(=O)N2c1ccccc1C3(C)C (stereo unspecified)
0.574	0.3514	0.0994	CC12SSC3(C(=O)N1Cc1ccccc1)N(C2=O)c1ccccc1C3(C)C (stereo unspecified)
0.978	0.3007	-0.0527	CN1C(=O)C23SSC1(c1ccccc1)C(=O)N2c1ccccc1C3(C)C (stereo unspecified)
1.89	0.1636	-0.34	CCN1C(=O)C23SSC1(C)C(=O)N2c1ccccc1C3(C)C (stereo unspecified)
2.07	0.0132	-1.067	CN1CC(=O)N2c3ccccc3C(C)(C)C2(S)C1=O (stereo unspecified)
1.69	0.2892	-0.1127	CC12SSC3(C(=O)N1c1ccccc1)N(C2=O)c1ccccc1C3(C)C (stereo unspecified)
1.06	0.2717	-0.0817	CCCN1C(=O)C23SSC1(C)C(=O)N2c1ccccc1C3(C)C (stereo unspecified)
